# Measurements reported in paper PMC3101112 (Cancer Management and Research, 2011).
# Read-outs that look alike come from different tables or passages of the source.
# What was measured:
# FLT4 = FLT4 (Homo sapiens, UniProt P35916); assay: Biochemical inhibition profile, FLT4; details: read-out: Biochemical Inhibition Profile IC50, FLT4
# RET = RET (Homo sapiens, UniProt P07949); assay: Biochemical inhibition profile, RET; details: read-out: Biochemical Inhibition Profile IC50, RET
# FLT3 = FLT3 (Homo sapiens, UniProt P36888); assay: Biochemical inhibition profile, FLT3; details: read-out: Biochemical Inhibition Profile IC50, FLT3
# EPHB1 = EPHB1 (Homo sapiens, UniProt P54762); assay: Biochemical inhibition profile, EPHB1; details: read-out: Biochemical Inhibition Profile IC50, EPHB1
# PDGF-Rb = PDGF-Rb (Homo sapiens, UniProt P09619); assay: Biochemical inhibition profile, PDGF-Rb; details: read-out: Biochemical Inhibition Profile IC50, PDGF-Rb
# EPHA8 = EPHA8 (Homo sapiens, UniProt P29322); assay: Biochemical inhibition profile, EPHA8; details: read-out: Biochemical Inhibition Profile IC50, EPHA8
# VEGF-R3 = VEGF-R3 (Homo sapiens, UniProt P35916); assay: Biochemical inhibition profile, VEGF-R3; details: read-out: Biochemical Inhibition Profile IC50, VEGF-R3
# EPHA2 = EPHA2 (Homo sapiens, UniProt P29317); assay: Biochemical inhibition profile, EPHA2; details: read-out: Biochemical Inhibition Profile IC50, EPHA2
# EPHB4 [1] = target: T1, EPHB4 (Homo sapiens, UniProt P54760); details: read-out: Biochemical Inhibition Profile IC50, EPHB4
# cKIT = cKIT (Homo sapiens, UniProt P10721); assay: Biochemical inhibition profile, cKIT; details: read-out: Biochemical Inhibition Profile IC50, cKIT
# EPHA3 = EPHA3 (Homo sapiens, UniProt P29320); assay: Biochemical inhibition profile, EPHA3; details: read-out: Biochemical Inhibition Profile IC50, EPHA3
# EPHA4 = EPHA4 (Homo sapiens, UniProt P54764); assay: Biochemical inhibition profile, EPHA4; details: read-out: Biochemical Inhibition Profile IC50, EPHA4
# EPHA7 = EPHA7 (Homo sapiens, UniProt Q15375); assay: Biochemical inhibition profile, EPHA7; details: read-out: Biochemical Inhibition Profile IC50, EPHA7
# EPHA1 = EPHA1 (Homo sapiens, UniProt P21709); assay: Biochemical inhibition profile, EPHA1; details: read-out: Biochemical Inhibition Profile IC50, EPHA1
# p70S6K = p70S6K (Homo sapiens, UniProt P23443); assay: Biochemical inhibition profile, p70S6K; details: at 20 μM
# TIE2 = TIE2 (Homo sapiens, UniProt Q02763); assay: Cell-based target inhibition assay, CHO - Clone113, pTIE2; details: read-out: Cell-Based Target Inhibition Assays IC50, pTIE2 pY99, stable over-expression of TIE2
# EPHB4 [2] = target: T1, EPHB4; details: read-out: Cell-Based Target Inhibition Assays IC50, pEphB4 Y590/Y596; HEK293-Clone 25; stable over-expression of EphB4
# MV4-11 = assay: cells; format: cell-based; details: read-out: Cell-Based Antiproliferation Assay IC50; MV4-11; constitutively active (FLT3 ITD Mutation D835)
# Adverse events = format: in vivo, human
# Outline: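 Five relapsed AML patients took test compound 50 mg/day as a once-daily oral capsule after an ~8 h fast, with breakfast at least 60 min later. A single-dose visit came first, then multidose treatment for four weeks (two weeks after amendment). Adverse events were graded by CTCAE v3.0. Dose-limiting toxicity definitions covered Grade ≥3 nonhematological events and Grade 3/4 QTc or blood-pressure changes.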
# [3] = QTc assessment in patients with relapsed AML; format: in vivo, human; details: after the single-dose administration, 48-hour follow-up
# Outline: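 QTc was corrected by both Bazett and Fridericia formulas and compared with baseline across the 48 h after a single 50 mg oral dose. QTc was set against test-compound plasma concentration. Grade 3 was defined as >500 msec or a rise of >60 msec from baseline, confirmed by 12-lead ECG.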
# [4] = system: human ether-à-go-go-related gene (hERG); details: read-out: hERG IC50; ref data on file, Eli Lilly and Company; cited from earlier work
# [5] = also reversible lymphoid necrosis of Peyer's patches, skin depigmentation or whitening of the hair; cited from earlier work
# [6] = Maximum CTC grade 1, n = 5 patients, regardless of causality
# [7] = Maximum CTC grade 2, n = 5 patients, regardless of causality
# [8] = Maximum CTC grade 3, n = 5 patients, regardless of causality
# [9] = Maximum CTC grade 4, n = 5 patients, regardless of causality
# T1 sequence (P54760 16-987): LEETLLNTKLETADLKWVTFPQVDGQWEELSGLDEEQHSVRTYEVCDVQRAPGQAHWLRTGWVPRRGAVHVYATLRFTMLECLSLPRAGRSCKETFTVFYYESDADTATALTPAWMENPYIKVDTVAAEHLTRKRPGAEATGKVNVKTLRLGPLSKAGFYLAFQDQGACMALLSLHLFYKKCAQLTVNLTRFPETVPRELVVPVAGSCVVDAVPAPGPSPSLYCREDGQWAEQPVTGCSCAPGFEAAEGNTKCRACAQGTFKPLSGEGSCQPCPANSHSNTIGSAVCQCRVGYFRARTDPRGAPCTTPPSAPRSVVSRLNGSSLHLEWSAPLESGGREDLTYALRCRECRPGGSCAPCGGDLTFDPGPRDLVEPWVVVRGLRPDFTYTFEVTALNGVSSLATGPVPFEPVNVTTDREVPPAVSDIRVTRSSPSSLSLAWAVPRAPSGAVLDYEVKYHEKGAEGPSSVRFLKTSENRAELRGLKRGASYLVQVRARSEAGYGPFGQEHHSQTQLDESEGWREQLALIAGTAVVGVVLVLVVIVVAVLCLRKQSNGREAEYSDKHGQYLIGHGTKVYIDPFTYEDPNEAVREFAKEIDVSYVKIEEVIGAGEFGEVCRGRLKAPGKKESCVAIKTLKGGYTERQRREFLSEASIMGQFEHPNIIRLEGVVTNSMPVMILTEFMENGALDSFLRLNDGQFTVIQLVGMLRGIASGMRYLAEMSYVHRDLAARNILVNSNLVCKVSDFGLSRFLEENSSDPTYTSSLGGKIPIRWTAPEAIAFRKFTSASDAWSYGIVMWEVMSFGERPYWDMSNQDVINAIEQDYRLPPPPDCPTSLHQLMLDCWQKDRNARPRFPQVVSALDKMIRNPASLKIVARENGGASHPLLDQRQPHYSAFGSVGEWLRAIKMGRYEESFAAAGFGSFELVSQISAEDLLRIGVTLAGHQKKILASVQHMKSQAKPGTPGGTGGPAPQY
# Sequence of EPHA7 (Q15375 28-998): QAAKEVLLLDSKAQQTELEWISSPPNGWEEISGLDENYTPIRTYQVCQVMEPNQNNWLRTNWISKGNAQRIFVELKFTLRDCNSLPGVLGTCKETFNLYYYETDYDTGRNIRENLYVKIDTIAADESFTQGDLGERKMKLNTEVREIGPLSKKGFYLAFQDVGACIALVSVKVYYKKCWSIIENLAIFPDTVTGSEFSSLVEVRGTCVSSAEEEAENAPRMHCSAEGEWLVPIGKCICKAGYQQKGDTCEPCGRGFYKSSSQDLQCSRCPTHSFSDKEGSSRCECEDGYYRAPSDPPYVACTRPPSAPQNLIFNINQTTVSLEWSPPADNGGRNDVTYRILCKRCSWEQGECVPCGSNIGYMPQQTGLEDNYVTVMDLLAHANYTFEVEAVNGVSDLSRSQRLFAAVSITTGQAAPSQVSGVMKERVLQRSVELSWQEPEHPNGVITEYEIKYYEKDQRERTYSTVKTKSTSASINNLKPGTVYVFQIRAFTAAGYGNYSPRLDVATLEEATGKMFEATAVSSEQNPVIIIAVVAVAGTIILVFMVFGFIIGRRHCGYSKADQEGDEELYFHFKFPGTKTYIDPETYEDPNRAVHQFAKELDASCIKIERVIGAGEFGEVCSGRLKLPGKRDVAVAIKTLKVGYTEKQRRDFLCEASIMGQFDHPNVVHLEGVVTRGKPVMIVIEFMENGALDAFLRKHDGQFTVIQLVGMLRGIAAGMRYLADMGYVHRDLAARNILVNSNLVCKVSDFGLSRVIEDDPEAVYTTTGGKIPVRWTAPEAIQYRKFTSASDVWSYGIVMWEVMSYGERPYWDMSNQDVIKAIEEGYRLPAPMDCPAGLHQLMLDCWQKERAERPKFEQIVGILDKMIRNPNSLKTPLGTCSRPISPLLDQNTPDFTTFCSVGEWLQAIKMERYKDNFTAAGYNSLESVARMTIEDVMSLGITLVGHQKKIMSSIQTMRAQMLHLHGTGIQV
# Sequence of VEGF-R3 (P35916 25-1363): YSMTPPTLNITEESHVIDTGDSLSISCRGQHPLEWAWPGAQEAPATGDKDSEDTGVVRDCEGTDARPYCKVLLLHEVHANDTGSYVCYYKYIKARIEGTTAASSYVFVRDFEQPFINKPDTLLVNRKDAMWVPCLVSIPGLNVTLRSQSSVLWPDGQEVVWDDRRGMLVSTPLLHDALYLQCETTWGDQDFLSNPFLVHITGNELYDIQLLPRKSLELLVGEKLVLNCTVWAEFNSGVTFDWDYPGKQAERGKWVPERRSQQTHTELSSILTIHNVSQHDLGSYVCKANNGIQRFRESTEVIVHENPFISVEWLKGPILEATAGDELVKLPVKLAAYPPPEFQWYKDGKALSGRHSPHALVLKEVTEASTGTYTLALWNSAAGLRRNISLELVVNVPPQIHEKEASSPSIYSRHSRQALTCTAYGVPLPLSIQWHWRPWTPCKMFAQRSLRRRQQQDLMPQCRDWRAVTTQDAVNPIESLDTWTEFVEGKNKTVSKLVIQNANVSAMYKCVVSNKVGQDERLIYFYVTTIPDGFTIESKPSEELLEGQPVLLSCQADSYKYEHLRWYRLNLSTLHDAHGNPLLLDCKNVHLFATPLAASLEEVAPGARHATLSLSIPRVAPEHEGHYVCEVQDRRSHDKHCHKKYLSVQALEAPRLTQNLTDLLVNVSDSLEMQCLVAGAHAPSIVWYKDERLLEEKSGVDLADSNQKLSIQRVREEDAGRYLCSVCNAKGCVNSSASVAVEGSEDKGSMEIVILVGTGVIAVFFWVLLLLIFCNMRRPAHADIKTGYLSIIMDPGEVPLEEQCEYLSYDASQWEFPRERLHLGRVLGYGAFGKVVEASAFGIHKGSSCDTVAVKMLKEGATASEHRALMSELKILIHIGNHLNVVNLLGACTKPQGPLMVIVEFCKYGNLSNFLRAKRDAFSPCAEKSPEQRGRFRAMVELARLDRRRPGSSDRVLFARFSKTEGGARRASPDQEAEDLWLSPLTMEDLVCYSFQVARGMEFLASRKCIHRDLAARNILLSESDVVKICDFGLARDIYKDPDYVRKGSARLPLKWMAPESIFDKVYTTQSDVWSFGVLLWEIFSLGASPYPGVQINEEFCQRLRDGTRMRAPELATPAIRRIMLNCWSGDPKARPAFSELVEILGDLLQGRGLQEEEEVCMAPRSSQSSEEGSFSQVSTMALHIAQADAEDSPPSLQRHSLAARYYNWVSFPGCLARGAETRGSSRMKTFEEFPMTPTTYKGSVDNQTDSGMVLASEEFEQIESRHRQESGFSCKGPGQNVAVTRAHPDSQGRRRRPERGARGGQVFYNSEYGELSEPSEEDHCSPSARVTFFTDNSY
# Sequence of FLT4 (P35916 25-1363): as above
# Sequence of EPHA3 (P29320 21-983): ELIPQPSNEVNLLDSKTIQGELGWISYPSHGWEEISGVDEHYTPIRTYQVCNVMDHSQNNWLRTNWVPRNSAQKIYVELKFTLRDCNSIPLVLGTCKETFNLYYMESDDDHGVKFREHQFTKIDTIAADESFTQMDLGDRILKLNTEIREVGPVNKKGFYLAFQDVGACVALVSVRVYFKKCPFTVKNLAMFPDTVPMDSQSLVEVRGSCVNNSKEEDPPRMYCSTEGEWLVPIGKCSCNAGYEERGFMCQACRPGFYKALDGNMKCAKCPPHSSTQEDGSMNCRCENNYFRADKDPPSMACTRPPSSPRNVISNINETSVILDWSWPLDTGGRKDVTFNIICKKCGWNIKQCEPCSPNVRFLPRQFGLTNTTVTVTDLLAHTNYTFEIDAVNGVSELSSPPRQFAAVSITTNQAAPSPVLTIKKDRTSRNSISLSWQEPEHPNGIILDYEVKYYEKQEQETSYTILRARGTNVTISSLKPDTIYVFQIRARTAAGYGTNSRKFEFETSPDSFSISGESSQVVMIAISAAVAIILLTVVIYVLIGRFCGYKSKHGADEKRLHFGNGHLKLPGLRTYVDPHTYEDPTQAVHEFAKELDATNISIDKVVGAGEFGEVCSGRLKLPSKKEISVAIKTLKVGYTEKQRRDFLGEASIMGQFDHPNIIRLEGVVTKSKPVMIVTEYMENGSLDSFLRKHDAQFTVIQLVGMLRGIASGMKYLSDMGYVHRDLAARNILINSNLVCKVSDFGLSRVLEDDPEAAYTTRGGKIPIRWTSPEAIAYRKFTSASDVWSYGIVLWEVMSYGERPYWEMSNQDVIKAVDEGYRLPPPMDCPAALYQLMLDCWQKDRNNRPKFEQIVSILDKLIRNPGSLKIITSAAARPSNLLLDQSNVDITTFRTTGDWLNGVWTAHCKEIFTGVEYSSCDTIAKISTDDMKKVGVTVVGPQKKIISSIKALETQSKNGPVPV
# Sequence of p70S6K (P23443 whole entry): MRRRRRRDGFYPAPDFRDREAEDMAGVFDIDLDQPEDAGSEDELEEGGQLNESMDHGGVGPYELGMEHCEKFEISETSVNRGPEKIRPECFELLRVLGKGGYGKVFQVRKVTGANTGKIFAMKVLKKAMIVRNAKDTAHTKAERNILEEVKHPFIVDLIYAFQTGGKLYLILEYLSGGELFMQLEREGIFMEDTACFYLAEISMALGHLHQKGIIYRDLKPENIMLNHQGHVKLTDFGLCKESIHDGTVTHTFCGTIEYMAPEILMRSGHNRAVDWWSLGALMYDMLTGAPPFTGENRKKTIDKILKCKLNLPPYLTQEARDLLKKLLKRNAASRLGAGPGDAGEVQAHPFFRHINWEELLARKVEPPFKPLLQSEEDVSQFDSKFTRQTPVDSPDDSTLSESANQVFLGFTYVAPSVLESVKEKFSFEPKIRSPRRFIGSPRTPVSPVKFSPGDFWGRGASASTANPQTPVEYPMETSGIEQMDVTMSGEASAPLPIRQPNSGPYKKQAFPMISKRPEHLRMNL
compound,measurement,setting,value
Cc1cc(-c2ccn3c(-c4ccc(CC(=O)Nc5cccc(C(F)(F)F)c5)c(F)c4)cnc3c2)ccn1 [LY2457546],IC50,FLT4,0.00156 µM
same,IC50,RET,0.00419 µM
same,IC50,FLT3,0.0051 µM
same,IC50,EPHB1,0.0214 µM
same,IC50,PDGF-Rb,0.0257 µM
same,IC50,EPHA8,0.0335 µM
same,IC50,VEGF-R3,0.0341 µM
same,IC50,EPHA2,0.0374 µM
same,IC50,EPHB4 [1],0.0398 µM
same,IC50,cKIT,0.0738 µM
same,IC50,EPHA3,0.0998 µM
same,IC50,EPHA4,0.157 µM
same,IC50,EPHA7,0.221 µM
same,IC50,EPHA1,0.616 µM
same,p70S6K percent inhibition at 20 μM,p70S6K,75.9%
same,IC50,TIE2,0.166 µM
same,IC50,EPHB4 [2],0.0091 µM
same,IC50,MV4-11,0.000339 µM
same,"Chapped lips, number of patients",Adverse events; [6],1
same,"Constipation, number of patients",Adverse events; [6],1
same,"Cough, number of patients",Adverse events; [6],1
same,"Diarrhea, number of patients",Adverse events; [6],2
same,"Epistaxis, number of patients",Adverse events; [6],1
same,"Facial swelling, number of patients",Adverse events; [6],1
same,"Fatigue, number of patients",Adverse events; [6],1
same,"Headache, number of patients",Adverse events; [6],3
same,"Hemangioma of liver, number of patients",Adverse events; [6],1
same,"Hematoma, number of patients",Adverse events; [6],1
same,"Hematuria, number of patients",Adverse events; [6],1
same,"Hemorrhoids, number of patients",Adverse events; [6],1
same,"Hepatomegaly, number of patients",Adverse events; [6],1
same,"Hyperhidrosis, number of patients",Adverse events; [6],1
same,"Hypokalemia, number of patients",Adverse events; [6],3
same,"Inguinal hernia, number of patients",Adverse events; [6],1
same,"Musculoskeletal pain, number of patients",Adverse events; [6],1
same,"Nausea, number of patients",Adverse events; [6],1
same,"Nephrolithiasis, number of patients",Adverse events; [6],1
same,"Oropharyngeal pain, number of patients",Adverse events; [6],1
same,"Osteoporosis, number of patients",Adverse events; [6],1
same,"Peripheral edema, number of patients",Adverse events; [6],1
same,"Petechiae, number of patients",Adverse events; [6],3
same,"Splenomegaly, number of patients",Adverse events; [6],1
same,"Ulcerative colitis, number of patients",Adverse events; [6],1
same,"Vertigo, number of patients",Adverse events; [6],1
same,"Anxiety, number of patients",Adverse events; [7],2
same,"Asthma, number of patients",Adverse events; [7],1
same,"Back pain, number of patients",Adverse events; [7],1
same,"Bladder spasm, number of patients",Adverse events; [7],1
same,"Constipation, number of patients",Adverse events; [7],1
same,"Epistaxis, number of patients",Adverse events; [7],2
same,"Gingival hyperplasia, number of patients",Adverse events; [7],1
same,"Hemorrhoids, number of patients",Adverse events; [7],1
same,"Hypertension, number of patients",Adverse events; [7],2
same,"Insomnia, number of patients",Adverse events; [7],1
same,"Keratoconjunctivitis sicca, number of patients",Adverse events; [7],1
same,"Stomatitis, number of patients",Adverse events; [7],1
same,"Urticaria, number of patients",Adverse events; [7],1
same,"Anal abscess, number of patients",Adverse events; [8],1
same,"Asthenia (muscle weakness), number of patients",Adverse events; [8],1
same,"Breast cellulitis, number of patients",Adverse events; [8],1
same,"Catheter-related infection, number of patients",Adverse events; [8],1
same,"Febrile neutropenia, number of patients",Adverse events; [8],2
same,"Fungal sepsis, number of patients",Adverse events; [8],1
same,"Hypotension, number of patients",Adverse events; [8],1
same,"Neutropenic sepsis, number of patients",Adverse events; [8],1
same,"Hemorrhage, number of patients",Adverse events; [9],1
same,"Hypophosphatemia, number of patients",Adverse events; [9],1
same,Adverse events that were Grade 1 or 2,"Adverse events; five patients, 50 mg/day orally",81%
same,Dose-limiting toxicity,"Adverse events; one patient (C) of five, 50 mg/day orally",generalized muscle weakness (Grade 3)
same,QTc prolongation after Bazet and Fridericia corrections,[3],not present
same,IC50,[4],0.2 µM
same,Toxicities in preclinical toxicology studies,[5],"reversible bone marrow toxicity, minimal liver inflammation, reversible physeal dysplasia"
